Converted amounts (≈) assume the structure as drawn.
What was measured:
[1] = Plasma concentration in cPP-induced feeding Sprague-Dawley rat model at 10 mg/kg, po after 1 hr; assay type: ADME, organism-based; set-up: dose 10 mg/kg, route oral
How it was run: (§1)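 Satellite animals from the cPP feeding study dosed orally at 0.1, 1 or 10 mg/kg; plasma (ng/mL) and brain (ng/g) levels measured 1 h after dosing.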

Cytochrome P450 3A4 = Cytochrome P450 3A4 (Homo sapiens, UniProt P08684); experiment: Inhibition of CYP3A4; assay type: ADME
Sequence of Cytochrome P450 3A4 (P08684 whole entry): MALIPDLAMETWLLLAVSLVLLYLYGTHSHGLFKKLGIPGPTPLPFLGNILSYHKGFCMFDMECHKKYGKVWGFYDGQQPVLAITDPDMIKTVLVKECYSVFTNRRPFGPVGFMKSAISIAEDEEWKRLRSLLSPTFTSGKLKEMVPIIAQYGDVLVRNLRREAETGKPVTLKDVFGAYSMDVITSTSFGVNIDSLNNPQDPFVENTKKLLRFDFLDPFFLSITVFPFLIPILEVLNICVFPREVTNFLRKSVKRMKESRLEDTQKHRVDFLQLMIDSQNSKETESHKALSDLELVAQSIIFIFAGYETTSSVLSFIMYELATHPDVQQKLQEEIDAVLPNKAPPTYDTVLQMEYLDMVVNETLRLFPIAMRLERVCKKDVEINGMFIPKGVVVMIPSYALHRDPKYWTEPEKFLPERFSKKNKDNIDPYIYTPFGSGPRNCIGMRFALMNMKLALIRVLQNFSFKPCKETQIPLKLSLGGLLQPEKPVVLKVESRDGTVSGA

Cytochrome P450 2D6 = Cytochrome P450 2D6 (Homo sapiens, UniProt P10635); experiment: Inhibition of CYP2D6; assay type: ADME
Sequence of Cytochrome P450 2D6 (P10635 whole entry): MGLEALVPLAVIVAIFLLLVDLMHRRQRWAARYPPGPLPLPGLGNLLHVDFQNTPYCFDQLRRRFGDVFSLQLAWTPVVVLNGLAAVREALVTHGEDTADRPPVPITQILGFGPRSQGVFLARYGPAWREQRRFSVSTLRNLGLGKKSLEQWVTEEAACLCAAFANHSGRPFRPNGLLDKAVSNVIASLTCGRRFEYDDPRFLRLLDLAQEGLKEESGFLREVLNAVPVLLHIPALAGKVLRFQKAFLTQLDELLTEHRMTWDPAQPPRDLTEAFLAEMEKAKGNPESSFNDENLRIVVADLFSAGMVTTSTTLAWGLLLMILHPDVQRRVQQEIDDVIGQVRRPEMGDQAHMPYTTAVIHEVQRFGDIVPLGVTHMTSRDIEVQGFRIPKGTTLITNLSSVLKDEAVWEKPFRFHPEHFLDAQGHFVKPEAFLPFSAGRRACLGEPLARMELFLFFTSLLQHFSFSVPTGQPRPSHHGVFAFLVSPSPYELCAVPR

[2] = Clearance in Sprague-Dawley rat plasma at 2 mg/kg, po and 1 mg/kg, iv after 24 hrs wash out period by HPLC analysis; assay type: ADME, organism-based
How it was run: (§2)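 Male Sprague-Dawley rats (200–250 g), jugular and carotid artery cannulated; compound dissolved in 20% beta cyclodextrin, pH adjusted with methane sulfonic acid. Serial blood sampled at 12 time points over 24 h post dose by automated sampler; plasma from centrifugation analysed by HPLC; PK parameters by non-compartmental analysis of plasma concentration–time profile.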

[3] = target: T1, Neuropeptide Y receptor type 5 (Homo sapiens, UniProt Q15761); experiment: Displacement of [125I]peptide YY from human NPY5 receptor
T1 sequence (Q15761 whole entry): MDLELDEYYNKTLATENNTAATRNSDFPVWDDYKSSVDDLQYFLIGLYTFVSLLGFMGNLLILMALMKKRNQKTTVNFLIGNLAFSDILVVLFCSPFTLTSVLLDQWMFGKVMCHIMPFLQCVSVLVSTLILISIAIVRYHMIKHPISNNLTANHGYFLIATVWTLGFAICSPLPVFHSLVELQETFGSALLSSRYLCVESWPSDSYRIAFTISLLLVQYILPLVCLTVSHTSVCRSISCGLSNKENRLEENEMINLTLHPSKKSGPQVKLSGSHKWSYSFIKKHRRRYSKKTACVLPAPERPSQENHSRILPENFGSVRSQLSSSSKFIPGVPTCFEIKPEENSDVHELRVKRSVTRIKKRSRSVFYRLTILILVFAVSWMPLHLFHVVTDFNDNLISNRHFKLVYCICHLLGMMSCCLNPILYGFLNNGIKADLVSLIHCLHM

[4] = Tmax in Sprague-Dawley rat plasma at 2 mg/kg, po and 1 mg/kg, iv after 24 hrs wash out period by HPLC analysis; assay type: ADME, organism-based; how it was run: as §2
Brain [5] = experiment: Drug uptake in Sprague-Dawley rat brain at 10 mg/kg, po by LC-MS/MS analysis; assay type: ADME, organism-based; set-up: dose 10 mg/kg, route oral; conditions: in vivo, read-out: Drug uptake
How it was run: (§3)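 Male Sprague-Dawley rats (300–350 g), femoral artery cannulated; single 10 mg/kg oral dose in an appropriate vehicle, N = 3. Blood taken predose, 1, 2 and 4 h; brains then collected and stored at -80 °C. Equal portions of plasma or homogenized brain from the three rats pooled per time point, protein precipitated, quantified by LC/MS/MS.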

[6] = Plasma concentration in cPP-induced feeding Sprague-Dawley rat model at 0.1 mg/kg, po after 1 hr; assay type: ADME, organism-based; set-up: dose 0.1 mg/kg, route oral; how it was run: as §1
Cytochrome P450 1A2 = target: T2, Cytochrome P450 1A2 (Homo sapiens, UniProt P05177); experiment: Inhibition of CYP1A2; assay type: ADME
T2 sequence (P05177 whole entry): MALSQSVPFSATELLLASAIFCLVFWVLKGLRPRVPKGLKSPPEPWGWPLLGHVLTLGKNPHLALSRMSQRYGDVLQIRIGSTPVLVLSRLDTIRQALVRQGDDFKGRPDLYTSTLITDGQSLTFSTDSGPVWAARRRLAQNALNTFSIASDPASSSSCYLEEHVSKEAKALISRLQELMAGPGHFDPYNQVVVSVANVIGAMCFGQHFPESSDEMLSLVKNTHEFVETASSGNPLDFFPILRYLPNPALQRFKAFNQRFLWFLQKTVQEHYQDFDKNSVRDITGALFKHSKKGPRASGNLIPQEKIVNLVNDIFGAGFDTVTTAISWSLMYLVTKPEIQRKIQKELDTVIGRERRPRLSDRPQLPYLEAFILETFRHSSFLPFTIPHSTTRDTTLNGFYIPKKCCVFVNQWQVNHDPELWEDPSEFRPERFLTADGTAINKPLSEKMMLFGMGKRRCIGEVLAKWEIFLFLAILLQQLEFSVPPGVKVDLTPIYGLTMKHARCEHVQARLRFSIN

[7] = Clearance in Sprague-Dawley rat blood at 2 mg/kg, po and 1 mg/kg, iv after 24 hrs wash out period by HPLC analysis; assay type: ADME, organism-based; conditions: whole blood; how it was run: as §2
Plasma [8] = experiment: Plasma concentration in Sprague-Dawley rat at 10 mg/kg, po by LC-MS/MS analysis; assay type: ADME, organism-based; set-up: dose 10 mg/kg, route oral; conditions: in vivo; how it was run: as §3
[9] = Drug uptake in cPP-induced feeding Sprague-Dawley rat model brain at 1 mg/kg, po after 1 hr; assay type: ADME, organism-based; set-up: dose 1 mg/kg, route oral; conditions: read-out: Drug uptake; how it was run: as §1
[10] = Drug uptake in cPP-induced feeding Sprague-Dawley rat model brain at 0.1 mg/kg, po after 1 hr; assay type: ADME, organism-based; set-up: dose 0.1 mg/kg, route oral; conditions: read-out: Drug uptake; how it was run: as §1
[11] = Protein binding in human; assay type: ADME, organism-based; conditions: plasma, read-out: PB (converted)
[12] = Half life in Sprague-Dawley rat plasma at 2 mg/kg, po and 1 mg/kg, iv after 24 hrs wash out period by HPLC analysis; assay type: ADME, organism-based; how it was run: as §2
Liver microsomes [13] = experiment: Intrinsic clearance in human liver microsomes at 1 uM by LC/MS analysis; assay type: ADME, Microsome
How it was run: (§4)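 Compound incubated with human or rat liver microsomes; reaction quenched with acetonitrile, centrifuged, and remaining drug in supernatant measured by LC/MS to estimate T1/2, from which intrinsic clearance was derived.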

[14] = Lipophilicity, log D of the compound at pH 7.4; assay type: physicochemical; conditions: buffer
Cytochrome P450 2C8 = target: T3, Cytochrome P450 2C8 (Homo sapiens, UniProt P10632); experiment: Inhibition of CYP2C8; assay type: ADME
T3 sequence (P10632 whole entry): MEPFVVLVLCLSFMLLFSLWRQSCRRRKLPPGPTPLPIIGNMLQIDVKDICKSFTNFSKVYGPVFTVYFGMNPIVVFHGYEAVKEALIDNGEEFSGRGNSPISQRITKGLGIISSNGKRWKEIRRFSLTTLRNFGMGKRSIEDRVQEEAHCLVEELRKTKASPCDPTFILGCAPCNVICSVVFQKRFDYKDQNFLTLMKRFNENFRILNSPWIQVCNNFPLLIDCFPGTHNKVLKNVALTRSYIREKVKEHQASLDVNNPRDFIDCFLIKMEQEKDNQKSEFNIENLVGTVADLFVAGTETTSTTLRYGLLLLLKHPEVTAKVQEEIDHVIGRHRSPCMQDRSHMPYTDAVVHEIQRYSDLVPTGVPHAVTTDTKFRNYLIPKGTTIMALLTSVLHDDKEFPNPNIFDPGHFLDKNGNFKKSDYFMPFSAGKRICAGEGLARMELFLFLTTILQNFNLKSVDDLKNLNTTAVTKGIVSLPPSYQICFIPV

Plasma [15] = experiment: Plasma concentration in Sprague-Dawley rat assessed as 2-(5-chloro-1H-indol-1-yl)-N-(4-((propan-2 ylsulfonamido)methyl)cyclohexyl)acetamide level at 10 mg/kg, po after 1 hr by LC-MS/MS analysis; assay type: ADME, organism-based; set-up: dose 10 mg/kg, route oral; conditions: in vivo; how it was run: as §3
Brain [16] = experiment: Drug uptake in Sprague-Dawley rat brain assessed as 2-(5-chloro-1H-indol-1-yl)-N-(4-((propan-2-ylsulfonamido)methyl)cyclohexyl)acetamide level at 10 mg/kg, po after 1 hr by LC-MS/MS analysis; assay type: ADME, organism-based; set-up: dose 10 mg/kg, route oral; conditions: in vivo, read-out: Drug uptake; how it was run: as §3
Cytochrome P450 2C19 = Cytochrome P450 2C19 (Homo sapiens, UniProt P33261); experiment: Inhibition of CYP2C19; assay type: ADME
Sequence of Cytochrome P450 2C19 (P33261 whole entry): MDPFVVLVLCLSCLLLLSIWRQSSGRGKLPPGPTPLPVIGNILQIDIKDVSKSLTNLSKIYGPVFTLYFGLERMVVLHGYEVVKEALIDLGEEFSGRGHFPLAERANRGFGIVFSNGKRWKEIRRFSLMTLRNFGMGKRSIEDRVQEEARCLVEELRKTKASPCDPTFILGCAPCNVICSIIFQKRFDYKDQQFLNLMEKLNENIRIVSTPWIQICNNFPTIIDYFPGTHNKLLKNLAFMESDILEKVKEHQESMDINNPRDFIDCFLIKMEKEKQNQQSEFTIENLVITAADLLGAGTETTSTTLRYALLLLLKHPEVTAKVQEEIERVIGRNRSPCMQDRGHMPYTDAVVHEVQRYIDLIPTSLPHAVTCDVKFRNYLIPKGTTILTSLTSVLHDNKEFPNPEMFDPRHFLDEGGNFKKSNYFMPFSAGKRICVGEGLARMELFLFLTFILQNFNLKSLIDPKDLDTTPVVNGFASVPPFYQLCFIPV

[17] = Drug uptake in cPP-induced feeding Sprague-Dawley rat model brain at 10 mg/kg, po after 1 hr; assay type: ADME, organism-based; set-up: dose 10 mg/kg, route oral; conditions: read-out: Drug uptake; how it was run: as §1
Liver microsomes [18] = experiment: Intrinsic clearance in rat liver microsomes at 1 uM by LC/MS analysis; assay type: ADME, Microsome; how it was run: as §4
[19] = Absolute oral bioavailability in Sprague-Dawley rat at 2 mg/kg after 24 hrs wash out period by HPLC analysis; assay type: ADME, organism-based; conditions: in vivo; how it was run: as §2
Rattus norvegicus = experiment: Antiobesity activity in po dosed cPP-induced feeding Sprague-Dawley rat model assessed as reduction in food intake measured 1 hr post cpp challenge; assay type: functional
How it was run: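 Rats pretreated orally at 0.1, 1 or 10 mg/kg (vehicle 20% cyclodextrin) 1 h before intracerebroventricular infusion of Y5-selective peptide agonist cPP, 0.6 nmol in normal saline; food intake recorded, n = 7–14 per group.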

[20] = Cmax in Sprague-Dawley rat plasma at 2 mg/kg, po and 1 mg/kg, iv after 24 hrs wash out period by HPLC analysis; assay type: ADME, organism-based; how it was run: as §2
[21] = Solubility of the compound at pH 7.4; assay type: physicochemical; conditions: buffer
[22] = Volume of distribution at steady state in Sprague-Dawley rat plasma at 2 mg/kg, po and 1 mg/kg, iv after 24 hrs wash out period by HPLC analysis; assay type: ADME, organism-based; conditions: read-out: Vdss; how it was run: as §2
[23] = Plasma concentration in cPP-induced feeding Sprague-Dawley rat model at 1 mg/kg, po after 1 hr; assay type: ADME, organism-based; set-up: dose 1 mg/kg, route oral; how it was run: as §1

concentration at 1 h [1]: 1260 ng/mL
inhibition (INH) (Cytochrome P450 3A4): Not Active
inhibition (INH) (Cytochrome P450 2D6): Not Active
clearance [2]: 10 mL/min/kg
Ki [3]: 0.3 nM
Tmax [4]: 2 h
concentration (Brain [5]): 54 nM
concentration at 1 h [6]: 84 ng/mL
inhibition (INH) (Cytochrome P450 1A2): Not Active
clearance [7]: 15 mL/min/kg
concentration (Plasma [8]): 751 nM
concentration at 1 h [9]: 38 ng/g
concentration at 1 h [10]: 6 ng/g
fraction unbound [11]: 0.004
half-life [12]: 432 min
CLH (Liver microsomes [13]): 1.9 L/min
logD [14]: 1.2
inhibition (INH) (Cytochrome P450 2C8): Not Active
concentration (Plasma [15]): 8.01 µM
concentration (Brain [16]): 641 nM
inhibition (INH) (Cytochrome P450 2C19): Not Active
concentration at 1 h [17]: 132 ng/g
CLH (Liver microsomes [18]): 11 mL/min
bioavailability [19]: 79%
Cmax [20]: 480 ng/mL
solubility [21]: 160 µM (≈ 68.2 µg/mL)
Vd [22]: 2.8 L/kg
concentration at 1 h [23]: 613 ng/mL
Compound: CC(C)S(=O)(=O)NC[C@H]1CC[C@H](NC(=O)Cn2ccc3cc(Cl)ccc32)CC1
Activity (Rattus norvegicus): Dose-dependent effect
minimal effective dose (Rattus norvegicus; read-out: MED): 0.1 mg/kg

— ChEMBL document CHEMBL2010694, “Indolyl and dihydroindolyl N-glycinamides as potent and in vivo active NPY5 antagonists” (Bioorg Med Chem Lett, 2012)
